# Measured values published in ChEMBL document CHEMBL2434966, “Novel N-4-piperazinyl-ciprofloxacin-chalcone hybrids: synthesis, physicochemical properties, anticancer and topoisomerase I and II inhibitory activity” (Eur J Med Chem, 2013).
# Key:
# [1] = Growth inhibition of human HCC2998 cells assessed as cell growth at 10^-5 M after 48 hrs by sulforhodamine B assay; format: functional; conditions: HCC 2998, 48 h, read-out: Activity
# Summary of the method: (§1)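 NCI 60-cell-line primary screen. Single concentration of 10^-5 M, 48 h incubation. End point by sulforhodamine B protein staining read spectrophotometrically. Reported as percent growth of treated cells relative to untreated control cells.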
# HCT-15 = assay: Growth inhibition of human HCT15 cells after 48 hrs by sulforhodamine B assay; format: functional; conditions: HCT-15, 48 h
# Summary of the method: (§2)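 NCI 60-panel five-dose test at 10-fold dilutions, 10^-4 to 10^-8 M, with 48 h continuous exposure and SRB protein read-out. Percent growth derived from time-zero, untreated-control and treated absorbances. GI50 is the concentration where [(Ti-Tz)/(C-Tz)]×100 = 50. TGI is taken at Ti = Tz. LC50 is taken at [(Ti-Tz)/Tz]×100 = -50.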
# BT-549 = assay: Growth inhibition of human BT549 cells assessed as cell growth at 10^-5 M after 48 hrs by sulforhodamine B assay; format: functional; conditions: BT-549, 48 h, read-out: Activity; summary of the method: as §1
# LOX IMVI = assay: Growth inhibition of human LOXIMVI cells assessed as cell growth at 10^-5 M after 48 hrs by sulforhodamine B assay; format: functional; conditions: read-out: Activity; summary of the method: as §1
# NCI-H322M = assay: Growth inhibition of human NCI-H322M cells after 48 hrs by sulforhodamine B assay; format: functional; conditions: for CC50: read-out: LC50 (the source's name)
# Summary of the method: (§3)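 NCI five-dose screen on the full 60-cell-line panel. Cells were given 10-fold dilutions from 10^-4 to 10^-8 M with continuous 48 h exposure, and growth was read by SRB staining. Percent growth was taken from time-zero, control and treated absorbances. GI50, TGI and LC50 were then derived, the GI50 being the concentration that gives a 50% lower net protein increase than control.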
# [2] = Growth inhibition of human Hs 578T cells assessed as cell growth at 10^-5 M after 48 hrs by sulforhodamine B assay; format: functional; conditions: read-out: Activity; summary of the method: as §1
# OVCAR-3 = assay: Growth inhibition of human OVCAR3 cells after 48 hrs by sulforhodamine B assay; format: functional; conditions: OVCAR-3, 48 h; for CC50: read-out: LC50 (the source's name); summary of the method: as §3
# KM12 = assay: Growth inhibition of human KM12 cells after 48 hrs by sulforhodamine B assay; format: functional; conditions: KM12, 48 h; for CC50: read-out: LC50 (the source's name); summary of the method: as §2
# NCI-H522 [3] = assay: Growth inhibition of human NCI-H522 cells assessed as cell growth at 10^-5 M after 48 hrs by sulforhodamine B assay; format: functional; conditions: NCI-H522, 48 h, read-out: Activity
# Summary of the method: (§4)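 NCI 60-cell-line primary one-dose screen. Cells were exposed to a single 10^-5 M concentration for 48 h. The end point was sulforhodamine B protein staining, read spectrophotometrically. Results are reported as percent growth of treated cells relative to untreated control cells.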
# MDA-MB-468 [4] = assay: Growth inhibition of human MDA-MB-468 cells assessed as cell growth at 10^-5 M after 48 hrs by sulforhodamine B assay; format: functional; conditions: MDA-MB-468, 48 h, read-out: Activity; summary of the method: as §4
# SF-295 = assay: Growth inhibition of human SF295 cells after 48 hrs by sulforhodamine B assay; format: functional; conditions: SF-295, 48 h; summary of the method: as §3
# SK-MEL-2 = assay: Growth inhibition of human SK-MEL-2 cells assessed as cell growth at 10^-5 M after 48 hrs by sulforhodamine B assay; format: functional; conditions: SK-MEL-2, 48 h, read-out: Activity; summary of the method: as §4
# RPMI-8226 [5] = assay: Growth inhibition of human RPMI8226 cells assessed as cell growth at 10^-5 M after 48 hrs by sulforhodamine B assay; format: functional; conditions: RPMI-8226, 48 h, read-out: Activity; summary of the method: as §4
# DU-145 = assay: Growth inhibition of human DU145 cells after 48 hrs by sulforhodamine B assay; format: functional; conditions: DU-145, 48 h; summary of the method: as §2
# MDA-MB-468 [6] = assay: Growth inhibition of human MDA-MB-468 cells after 48 hrs by sulforhodamine B assay; format: functional; conditions: MDA-MB-468, 48 h; summary of the method: as §3
# ACHN = assay: Growth inhibition of human ACHN cells after 48 hrs by sulforhodamine B assay; format: functional; conditions: for CC50: read-out: LC50 (the source's name); summary of the method: as §2
# RPMI-8226 [7] = assay: Growth inhibition of human RPMI8226 cells after 48 hrs by sulforhodamine B assay; format: functional; conditions: RPMI-8226, 48 h; for CC50: read-out: LC50 (the source's name); summary of the method: as §3
# SNB-19 = assay: Growth inhibition of human SNB19 cells assessed as cell growth at 10^-5 M after 48 hrs by sulforhodamine B assay; format: functional; conditions: SNB-19, 48 h, read-out: Activity
# Summary of the method: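 NCI primary one-dose screen: single concentration of 10^-5 M added to culture, 48 h incubation, SRB protein-dye endpoint. Percent growth of treated cells measured spectrophotometrically against untreated controls.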
# SW-620 = assay: Growth inhibition of human SW620 cells after 48 hrs by sulforhodamine B assay; format: functional; conditions: SW-620, 48 h; for CC50: read-out: LC50 (the source's name)
# Summary of the method: (§5)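 NCI 60-cell panel, five concentrations (10-fold dilutions, 0.01–100 µM), 48 h continuous exposure; SRB protein stain read spectrophotometrically. Percent growth from time-zero, untreated-control and treated absorbances. GI50 is the concentration giving 50% lower net protein increase than control. Values beyond the tested range are reported as more or less than the highest or lowest concentration.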
# M14 = assay: Growth inhibition of human M14 cells assessed as cell growth at 10^-5 M after 48 hrs by sulforhodamine B assay; format: functional; conditions: M14, 48 h, read-out: Activity; summary of the method: as §1
# SN12C = assay: Growth inhibition of human SN12C cells assessed as cell growth at 10^-5 M after 48 hrs by sulforhodamine B assay; format: functional; conditions: read-out: Activity; summary of the method: as §4
# NCI-H522 [8] = assay: Growth inhibition of human NCI-H522 cells after 48 hrs by sulforhodamine B assay; format: functional; conditions: NCI-H522, 48 h; for CC50: read-out: LC50 (the source's name); summary of the method: as §3
# SK-OV-3 = assay: Growth inhibition of human SKOV3 cells after 48 hrs by sulforhodamine B assay; format: functional; conditions: SK-OV-3, 48 h; summary of the method: as §3
# [9] = Octanol-phosphate buffer partition coefficient, log P of the compound after 5 hrs by shake-flask method; format: physicochemical
# Summary of the method: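 Shake-flask method: 100 µL of 0.2 mg/mL stock diluted into 1.9 mL phosphate buffer pH 7.4 plus 2 mL mutually saturated n-octanol, protected from light. Vortexed 3 min, shaken 5 h at 25 °C. Both phases assayed by UV at 272 nm; log P = log([octanol]/[aqueous]), run in triplicate.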
# SR = assay: Growth inhibition of human SR cells after 48 hrs by sulforhodamine B assay; format: functional; summary of the method: as §5
smiles,measurement,setting,value
COc1cc(/C=C/C(=O)c2ccc(NC(=O)CN3CCN(c4cc5c(cc4F)c(=O)c(C(=O)O)cn5C4CC4)CC3)cc2)cc(OC)c1OC,growth at 10 µM,[1],-11.6%
same,GI50,HCT-15,0.45 µM
same,LC50 (concentration giving 50% net cell kill),HCT-15,> 100 µM
same,TGI,HCT-15,> 100 µM
same,growth at 10 µM,BT-549,-86.7%
same,growth at 10 µM,LOX IMVI,-54.7%
same,GI50,NCI-H322M,0.29 µM
same,TGI,NCI-H322M,2.3 µM
same,CC50,NCI-H322M,> 100 µM
same,growth at 10 µM,[2],76.8%
same,GI50,OVCAR-3,0.29 µM
same,TGI,OVCAR-3,0.92 µM
same,CC50,OVCAR-3,9.04 µM
same,GI50,KM12,0.53 µM
same,TGI,KM12,3.17 µM
same,CC50,KM12,> 100 µM
same,growth at 10 µM,NCI-H522 [3],-71.5%
same,growth at 10 µM,MDA-MB-468 [4],-1.82%
same,GI50,SF-295,0.53 µM
same,LC50 (concentration giving 50% net cell kill),SF-295,53.1 µM
same,TGI,SF-295,3.13 µM
same,growth at 10 µM,SK-MEL-2,30%
same,growth at 10 µM,RPMI-8226 [5],-18.8%
same,GI50,DU-145,0.67 µM
same,LC50 (concentration killing 50% of starting cells),DU-145,> 100 µM
same,TGI,DU-145,> 100 µM
same,GI50,MDA-MB-468 [6],0.33 µM
same,LC50 (concentration killing 50% of starting cells),MDA-MB-468 [6],40.7 µM
same,TGI,MDA-MB-468 [6],1.78 µM
same,GI50,ACHN,0.45 µM
same,TGI,ACHN,7.09 µM
same,CC50,ACHN,> 100 µM
same,GI50,RPMI-8226 [7],0.29 µM
same,TGI,RPMI-8226 [7],0.77 µM
same,CC50,RPMI-8226 [7],> 100 µM
same,growth at 10 µM,SNB-19,34.9%
same,GI50,SW-620,0.42 µM
same,TGI,SW-620,3.2 µM
same,CC50,SW-620,> 100 µM
same,growth at 10 µM,M14,-14.1%
same,growth at 10 µM,SN12C,10.3%
same,GI50,NCI-H522 [8],0.66 µM
same,TGI,NCI-H522 [8],3.19 µM
same,CC50,NCI-H522 [8],17.9 µM
same,GI50,SK-OV-3,3.57 µM
same,LC50,SK-OV-3,> 100 µM
same,TGI,SK-OV-3,> 100 µM
same,logP at 5 h,[9],0.753
same,GI50,SR,0.21 µM
same,LC50 (concentration killing 50% of cells),SR,> 100 µM
same,TGI,SR,> 100 µM
O=C(CN1CCN(c2cc3c(cc2F)c(=O)c(C(=O)O)cn3C2CC2)CC1)Nc1ccc(C(=O)/C=C/c2ccccc2)cc1,growth at 10 µM,[1],70.1%
same,GI50,HCT-15,3.68 µM
same,LC50 (concentration giving 50% net cell kill),HCT-15,> 100 µM
same,TGI,HCT-15,> 100 µM
same,growth at 10 µM,BT-549,9.61%
same,growth at 10 µM,LOX IMVI,5.67%
same,GI50,NCI-H322M,4.04 µM
same,TGI,NCI-H322M,58.7 µM
same,CC50,NCI-H322M,> 100 µM
same,growth at 10 µM,[2],51.9%
same,GI50,OVCAR-3,3.64 µM
same,TGI,OVCAR-3,> 100 µM
same,CC50,OVCAR-3,> 100 µM
same,GI50,KM12,4.11 µM
same,TGI,KM12,> 100 µM
same,CC50,KM12,> 100 µM
same,growth at 10 µM,NCI-H522 [3],10.6%
same,growth at 10 µM,MDA-MB-468 [4],33.8%
same,GI50,SF-295,2.11 µM
same,LC50 (concentration giving 50% net cell kill),SF-295,> 100 µM
same,TGI,SF-295,6.25 µM
same,growth at 10 µM,SK-MEL-2,53.7%
same,growth at 10 µM,RPMI-8226 [5],2.45%
same,GI50,DU-145,3.74 µM
same,LC50 (concentration killing 50% of starting cells),DU-145,> 100 µM
same,TGI,DU-145,> 100 µM
same,GI50,MDA-MB-468 [6],2.45 µM
same,LC50 (concentration killing 50% of starting cells),MDA-MB-468 [6],> 100 µM
same,TGI,MDA-MB-468 [6],23.2 µM
same,GI50,ACHN,3.3 µM
same,TGI,ACHN,31.9 µM
same,CC50,ACHN,> 100 µM
same,GI50,RPMI-8226 [7],2.52 µM
same,TGI,RPMI-8226 [7],6.73 µM
same,CC50,RPMI-8226 [7],> 100 µM
same,growth at 10 µM,SNB-19,40.3%
same,GI50,SW-620,3.8 µM
same,TGI,SW-620,> 100 µM
same,CC50,SW-620,> 100 µM
same,growth at 10 µM,M14,31.9%
same,growth at 10 µM,SN12C,11.3%
same,GI50,NCI-H522 [8],1.7 µM
same,TGI,NCI-H522 [8],7.78 µM
same,CC50,NCI-H522 [8],> 100 µM
same,GI50,SK-OV-3,27.3 µM
same,LC50,SK-OV-3,> 100 µM
same,TGI,SK-OV-3,> 100 µM
same,logP at 5 h,[9],1.29
same,GI50,SR,1.54 µM
same,LC50 (concentration killing 50% of cells),SR,> 100 µM
same,TGI,SR,6.1 µM
